# Test results: ChEMBL document CHEMBL1828573, “Synthesis and biological evaluation of the glycoside (25R)-3β,16β-diacetoxy-22-oxocholest-5-en-26-yl β-d-glucopyranoside: a selective anticancer agent in cervicouterine cell lines” (Eur J Med Chem, 2011)
# Activity calls are given as the source filed them. The rule behind the calls is not given here.
# Tests used:
# Ca-Ski [1] = experiment: Antiproliferative activity human CaSki cells after 24 hrs by crystal violet staining; format: functional, cell-based
# Procedure, shortened: (§1)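 Cells in RPMI-1640 with 5% newborn calf serum, 37 °C, 5% CO2, exponential phase. Seeded at 7500 cells/well and grown 24 h, then exposed over a concentration range in ethanol vehicle; controls got 1% ethanol. After 24 h, crystal violet staining with absorbance at 590 nm. IC50 taken from the decrease in cell population.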
# HeLa [2] = experiment: Cell cycle arrest at G2/M-phase in human HeLa cells at 29.5 to 33.9 uM after 24 hrs using propidium iodine staining by flow cytometry; format: functional, cell-based
# Procedure, shortened: (§2)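 Seeded at 10^5 cells/mL and grown 24 h, then exposed to 33.9 or 29.5 µM. Harvested with versene and fixed/permeabilized in 50% methanol in PBS. Treated with RNase (2.5 U/mL), stained with propidium iodide (0.2 mg/mL), DNA content analysed by G1, S, G2/M and SubG1.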
# Ca-Ski [3] = experiment: Induction of apoptosis in human CaSki cells assessed as DNA fragmentation at IC50 after 24 hrs by TUNEL assay; format: functional, cell-based
# [4] = Cytotoxicity against human ViBo cells assessed as LDH release at IC50 after 24 hrs by spectrophotometry; format: functional
# HeLa [5] = experiment: Antiproliferative activity human HeLa cells after 24 hrs by crystal violet staining; format: functional, cell-based; procedure, shortened: as §1
# HeLa [6] = experiment: Induction of apoptosis in human HeLa cells assessed as DNA fragmentation at IC50 after 24 hrs by TUNEL assay; format: functional, cell-based
# Ca-Ski [7] = experiment: Induction of apoptosis in human CaSki cells assessed as increase in cell nuclei released from broken cell at 29.5 to 33.9 uM after 24 hrs using propidium iodine staining by flow cytometry; format: functional, cell-based; procedure, shortened: as §2
# Ca-Ski [8] = experiment: Cell cycle arrest at G1-phase in human CaSki cells at 29.5 to 33.9 uM after 24 hrs using propidium iodine staining by flow cytometry; format: functional, cell-based; procedure, shortened: as §2
# Ca-Ski [9] = experiment: Induction of apoptosis in human CaSki cells assessed as decrease in DNA level at 29.5 to 33.9 uM after 24 hrs using propidium iodine staining by flow cytometry; format: functional, cell-based; procedure, shortened: as §2
# Ca-Ski [10] = experiment: Cell cycle arrest at G2/M-phase in human CaSki cells at 29.5 to 33.9 uM after 24 hrs using propidium iodine staining by flow cytometry; format: functional, cell-based; procedure, shortened: as §2
# [11] = Cell cycle arrest at S-phase in human ViBo cells at 29.5 to 33.9 uM after 24 hrs using propidium iodine staining by flow cytometry; format: functional, cell-based; procedure, shortened: as §2
# Ca-Ski [12] = experiment: Induction of apoptosis in human CaSki cells assessed as induction of active caspase-3 expression at 29.5 to 33.9 uM using FITC/DAPI staining by epifluorescence microscopy; format: functional, cell-based
# Procedure, shortened: (§3)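 Seeded at 5 × 10^4 cells/mL in RPMI-1640 with 5% NCS for 24 h, then treated with 33.9 or 29.5 µM. Formaldehyde fixation 15 min, 0.5% Triton X-100 permeabilization, blocking. Rabbit anti-active caspase-3 (1:50), then FITC goat anti-rabbit (1:200). DAPI counterstain; fluorescence microscopy.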
# ViBo [13] = experiment: Induction of apoptosis in human ViBo cells assessed as induction of active caspase-3 expression at 29.5 to 33.9 uM using FITC/DAPI staining by epifluorescence microscopy; format: functional, cell-based; procedure, shortened: as §3
# HeLa [14] = experiment: Induction of apoptosis in human HeLa cells assessed as induction of active caspase-3 expression at 29.5 to 33.9 uM using FITC/DAPI staining by epifluorescence microscopy; format: functional, cell-based; procedure, shortened: as §3
# [15] = Cytotoxicity against human PHA-stimulated lymphocytes assessed as LDH release at 33.9 uM after 72 hrs by spectrophotometry; format: cell-based; settings: lymphocyte
# Procedure, shortened: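 Lymphocytes exposed to compound or ethanol (10 µL/mL); PHA-activated lymphocytes (15 µL/mL) served as control. After 72 h, LDH released into the culture supernatant measured. Mean ± S.D. of three independent experiments with three repetitions.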
# PBMC [16] = experiment: Antiproliferative activity human PBMC assessed as proliferating cells at 33.9 uM after 72 hrs using FITC-A staining by flow cytometry; format: cell-based
# Procedure, shortened: (§4)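 Enriched lymphocytes from one healthy donor: non-adherent cells kept after 1 h at 37 °C. Labelled with CFSE for 15 min at room temperature in the dark, quenched with NCS, washed. Plated at 2 × 10^5 cells/well, unstimulated, PHA-stimulated or treated, with ethanol 1% vehicle control. Five replicates, 72 h at 37 °C. Then 1% formaldehyde fixation and flow cytometry, ≥20,000 events.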
# PBMC [17] = experiment: Antiproliferative activity human PBMC assessed as non-proliferating cells at 33.9 uM after 72 hrs using FITC-A staining by flow cytometry; format: cell-based; procedure, shortened: as §4
# ViBo [18] = experiment: Induction of apoptosis in human ViBo cells assessed as DNA fragmentation at IC50 after 24 hrs by TUNEL assay; format: functional, cell-based
# HeLa [19] = experiment: Cell cycle arrest at S-phase in human HeLa cells at 29.5 to 33.9 uM after 24 hrs using propidium iodine staining by flow cytometry; format: functional, cell-based; procedure, shortened: as §2
# HeLa [20] = experiment: Cytotoxicity against human HeLa cells assessed as LDH release at IC50 after 24 hrs by spectrophotometry; format: functional
# Ca-Ski [21] = experiment: Cell cycle arrest at S-phase in human CaSki cells at 29.5 to 33.9 uM after 24 hrs using propidium iodine staining by flow cytometry; format: functional, cell-based; procedure, shortened: as §2
# [22] = Cell cycle arrest at G2/M-phase in human ViBo cells at 29.5 to 33.9 uM after 24 hrs using propidium iodine staining by flow cytometry; format: functional, cell-based; procedure, shortened: as §2
# [23] = Antiproliferative activity human ViBo cells after 24 hrs by crystal violet staining; format: functional, cell-based; procedure, shortened: as §1
# Ca-Ski [24] = experiment: Cytotoxicity against human CaSki cells assessed as LDH release at IC50 after 24 hrs by spectrophotometry; format: functional
structure (smiles),measurement,setting,value
CC(=O)O[C@H]1CC[C@@]2(C)C(=CC[C@H]3[C@@H]4C[C@H](OC(C)=O)[C@H]([C@H](C)C(=O)CC[C@@H](C)CO)[C@@]4(C)CC[C@@H]32)C1,IC50,Ca-Ski [1],47.1 µM
CC(=O)O[C@H]1CC[C@@]2(C)C(=CC[C@H]3[C@@H]4C[C@H](OC(C)=O)[C@H]([C@H](C)C(=O)CC[C@@H](C)CO[C@@H]5O[C@H](CO)[C@@H](O)[C@H](O)[C@H]5O)[C@@]4(C)CC[C@@H]32)C1,Activity,HeLa [2],Active
same,Activity,Ca-Ski [3],Active
same,Activity,[4],11%
same,IC50,HeLa [5],29.5 µM
same,Activity,Ca-Ski [1],Dose-dependent effect
same,IC50,Ca-Ski [1],33.9 µM
same,Activity,HeLa [6],Active
same,Activity,Ca-Ski [7],Active
same,Activity,Ca-Ski [8],inactive
same,Activity,Ca-Ski [9],Active
same,Activity,Ca-Ski [10],inactive
same,Activity,[11],Active
same,Activity,Ca-Ski [12],Active
same,Activity,ViBo [13],Active
same,Activity,HeLa [14],Active
same,Activity,[15],Non-toxic
same,Activity,PBMC [16],72.09%
same,Activity,PBMC [17],27.91%
same,Activity,ViBo [18],Active
same,Activity,HeLa [19],Active
same,Activity,HeLa [20],6%
same,Activity,Ca-Ski [21],inactive
same,Activity,[22],Active
same,IC50,[23],29.5 µM
same,Activity,Ca-Ski [24],1%
